From PMC3861362 (Clinical Pharmacology : Advances and Applications, 2013)
Entries after “also recorded” stand apart in the source; their conditions may differ. Like-named read-outs stand apart in the source and are kept apart here.

Experiments:
[1] = tested on: P-glycoprotein; conditions: cited from earlier work
[2] = type: in vivo, human (healthy Chinese subjects)
Outline: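 Dosing was 10 mg once on day 1, then 10 mg twice daily for 6 d, ending with the morning dose on day 9. Subjects were confined to the facility throughout and monitored for adverse events, with physical examinations, vital signs, ECGs and clinical laboratory tests.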

[3] = biological target: bovine factor Xa (Bos taurus, UniProt P00743); assay: Plasma anti-Xa activity by chromogenic assay after apixaban dosing; type: in vivo
Chain of bovine factor Xa (P00743 234-492 limits assumed): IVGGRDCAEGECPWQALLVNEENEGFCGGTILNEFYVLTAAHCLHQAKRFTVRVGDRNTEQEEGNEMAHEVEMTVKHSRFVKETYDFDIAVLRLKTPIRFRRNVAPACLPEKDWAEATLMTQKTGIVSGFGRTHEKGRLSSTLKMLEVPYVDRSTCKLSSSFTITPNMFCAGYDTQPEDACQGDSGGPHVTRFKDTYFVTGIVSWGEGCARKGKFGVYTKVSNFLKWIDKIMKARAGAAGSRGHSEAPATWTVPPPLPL
Chain of bovine factor Xa (P00743 41-180 partner limits assumed): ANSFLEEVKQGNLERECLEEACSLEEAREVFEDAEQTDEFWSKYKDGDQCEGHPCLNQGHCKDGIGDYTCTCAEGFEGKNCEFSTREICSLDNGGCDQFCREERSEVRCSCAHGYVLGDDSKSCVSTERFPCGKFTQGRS

[4] = tested on: breast cancer resistance protein; conditions: cited from earlier work
[5] = type: in vivo, human (healthy Chinese subjects); conditions: for CL renal: plasma and urine, CLR
[6] = tested on: CYP3A4; conditions: minor contribution from other CYP enzymes; cited from earlier work
[7] = cited from earlier work
[8] = multiple doses 10 mg twice daily, one of twelve subjects

COc1ccc(-n2nc(C(N)=O)c3c2C(=O)N(c2ccc(N4CCCCC4=O)cc2)CC3)cc1 [apixaban]
P-glycoprotein substrate [1]: substrate | severity of adverse events after multiple-dose administration ([2]; 10 mg twice daily): mild | overall safety and tolerability ([2]; healthy Chinese subjects, 10 mg single and twice-daily doses): safe and well tolerated | subjects with elevated alanine aminotransferase (ALT) [2, 8]: 8% | subjects with microscopic hematuria [2, 8]: 8% | subjects with positive fecal blood [2, 8]: 8% | adverse events after single dose ([2]; single-dose apixaban 10 mg): No adverse events | changes in vital signs, physical examinations, or ECGs ([2]; whole study): No clinically significant changes | deaths, serious adverse events, discontinuations, bleeding-related adverse events ([2]; whole study, 10 mg single and twice-daily doses, n=12): no bleeding-related adverse events reported; also recorded: no deaths, other serious adverse events, adverse events leading to discontinuation, or clinically significant bleeding-related adverse events | maximum anti-Xa activity, mean (SD) ([3]; day 9, at 3 hours (peak apixaban concentration), 10 mg twice daily, low-molecular-weight heparin units): 5.57 (SD, 1.54) IU/mL | minimum anti-Xa activity, mean (SD) ([3]; day 9, at 12 hours (trough apixaban concentration), 10 mg twice daily, low-molecular-weight heparin units): 1.94 (SD, 0.54) IU/mL | relationship between anti-Xa activity and plasma apixaban concentration ([3]; single and multiple doses): appears to be linear; also recorded: direct linear relationship | breast cancer resistance protein substrate [4]: substrate | CL renal ([5]; human, oral, 10 mg, Mean (SD), multiple doses 10 mg twice daily, day 9, n=12): 20 mL/min | CL renal ([5]; human, po, 10 mg, Mean (SD), single 10 mg oral dose, day 1, n=12): 19.5 mL/min | Tmax ([5]; human, plasma, oral, 10 mg, Tmax, Median (min, max), multiple doses 10 mg twice daily, day 9, n=12): 3.5 h | half-life ([5]; human, plasma, oral, 10 mg, t½, Mean (SD), multiple doses 10 mg twice daily, day 9, n=12): 10.8 h | AUC(0-inf) ([5]; human, plasma, po, 10 mg): 2310 ng·h/mL | AUC(0-t) ([5]; human, plasma, po, 10 mg): 2270 ng·h/mL | Cmax ([5]; human, plasma, po, 10 mg): 234 ng/mL | time at which steady-state conditions were achieved ([5]; multiple doses 10 mg twice daily): by the third day of multiple-dose administration | t½, Mean (SD) ([5]; single 10 mg oral dose, day 1, n=12): 11.4 (3.6) hours | enzyme mediating oxidative metabolism [6]: primarily mediated via CYP3A4 | CLR ([7]; Japanese and non-Asian subjects, ref previous studies): 0.49 to 1.07 L/h | oral bioavailability [7]: ~ 50% | share of total clearance via the kidneys [7]: 27% | mean elimination t½ ([7]; healthy Western subjects): approximately 12 hours | share of dose undergoing oxidative metabolism ([7]; oral administration): ~ 25% | time to Cmax after oral administration ([7]; oral administration): ~ 3 hours | time to Cmax ([7]; white and Japanese subjects): 2 to 4 h
